Compound activity (PubChem BioAssay)
Shown are actives, neighbours in structure and some others; about 12% of the full set was active somewhere.
ROMK mod – human ROMK K+ channel modulation, primary screen; actives 2% (n = 130,000); P48048; Tet-inducible ROMK, thallium flux fluorescence; actives lie on both sides; B-score at 10 µM; AID 1918;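 active = signal ratio slope over the read window, or its plate-corrected B-score, at least 3 SD from the plate mean, either direction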;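 note: B-score of the F/F0 ratio slope over 7 to 12 s after thallium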
WT yeast gro inh – growth inhibition of WT yeast, mitochondrial fusion screen; mitochondrial fusion phenotypic screen, WT strain; inhibition, % at 10 µM; actives 2.1% (n = 190,000); AID 1362; in the data active = inhibition above about 58%; tested in S. cerevisiae
Cl transport mod – KCC2 (human) Cl- transport modulation. KCC2 cells, thallium flux FluoZin-2 fluorescence. Q9H2X9. actives 2.2% (n = 190,000). B-score of Tl+ flux slope (higher = more flux/activation; lower = inhibition) at 10 µM;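 active = thallium flux slope and its plate-corrected score both differing from the plate sample mean at a set confidence after two filtering rounds, in either direction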;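 note: slope of fluorescence scaled to starting intensity during 10 to 20 s after thallium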
Target sequence (Q9H2X9 whole entry, looked up): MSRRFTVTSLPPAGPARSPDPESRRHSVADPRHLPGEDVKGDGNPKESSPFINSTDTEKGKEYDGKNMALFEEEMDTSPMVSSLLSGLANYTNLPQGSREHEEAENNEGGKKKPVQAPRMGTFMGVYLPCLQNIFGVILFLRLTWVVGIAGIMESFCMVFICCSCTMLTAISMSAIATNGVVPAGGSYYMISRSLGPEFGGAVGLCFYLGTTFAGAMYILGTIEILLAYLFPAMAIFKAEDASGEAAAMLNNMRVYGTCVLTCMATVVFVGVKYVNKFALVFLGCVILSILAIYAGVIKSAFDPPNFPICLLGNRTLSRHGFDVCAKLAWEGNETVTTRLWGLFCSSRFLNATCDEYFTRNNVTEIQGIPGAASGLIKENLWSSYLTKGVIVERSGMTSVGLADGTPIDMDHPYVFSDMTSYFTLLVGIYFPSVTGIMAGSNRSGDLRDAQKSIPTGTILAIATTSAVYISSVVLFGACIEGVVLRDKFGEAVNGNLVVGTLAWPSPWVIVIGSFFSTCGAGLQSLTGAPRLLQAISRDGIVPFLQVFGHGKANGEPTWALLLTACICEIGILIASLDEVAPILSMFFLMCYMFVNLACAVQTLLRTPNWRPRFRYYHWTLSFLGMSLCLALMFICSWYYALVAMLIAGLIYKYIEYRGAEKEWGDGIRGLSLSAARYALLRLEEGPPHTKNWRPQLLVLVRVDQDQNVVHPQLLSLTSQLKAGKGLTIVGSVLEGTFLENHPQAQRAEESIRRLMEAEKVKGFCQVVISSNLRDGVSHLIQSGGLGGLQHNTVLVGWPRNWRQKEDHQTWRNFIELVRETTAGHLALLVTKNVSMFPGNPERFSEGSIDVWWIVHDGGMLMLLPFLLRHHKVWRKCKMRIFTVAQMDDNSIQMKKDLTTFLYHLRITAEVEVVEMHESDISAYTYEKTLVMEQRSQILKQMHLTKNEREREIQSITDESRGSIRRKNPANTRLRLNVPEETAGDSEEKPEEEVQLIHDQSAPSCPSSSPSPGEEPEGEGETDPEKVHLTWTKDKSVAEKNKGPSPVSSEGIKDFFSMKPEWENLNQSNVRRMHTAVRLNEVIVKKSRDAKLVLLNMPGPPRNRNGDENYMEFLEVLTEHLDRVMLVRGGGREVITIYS
Lmaj promast – reduces viability of Leishmania major promastigotes; resazurin fluorescence viability; inhibition, % at 10 µM; actives 9% (n = 200,000); AID 1063; in the data active = inhibition above about 50%;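 note: promastigotes grown with compound for 44 hours at 28 °C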
Diaphorase inh – diaphorase inhibition or chemical oxidation counter-screen; diaphorase resazurin-to-resorufin fluorescence, NADH, 16 min; bacterial (C. kluyveri) enzyme, not human; inhibition, % at 20 µM; actives 0.69% (n = 190,000);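 active = primary screen inhibition at 20 µM above a set limit, cut at about 50% in these data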
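Test system: diaphorase enzyme from Clostridium kluyveri; amount: diaphorase at 0.14 U/mL in enzyme working solution; detection: fluorescence of resorufin formed from resazurin, Ex 544/Em 590 nm; times: reaction incubation of 16 min at room temperature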
Diaphorase act – activates diaphorase or chemically reduces, flagging diaphorase assay artifacts; Diaphorase/resazurin coupled assay, resorufin fluorescence, 16 min; stronger effect = higher value; 1 = vehicle wells, 0 = NADH-free wells; activation factor at 20 µM; actives 0.005% (n = 190,000); AID 1229;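 active = diaphorase activity raised at least twofold by the compound at 20 µM; inactive = activation factor below 2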
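Assay system: Purified diaphorase enzyme from Clostridium kluyveri | Amount: Enzyme 0.07 U/mL final | Dosing: Compound 20 µM once, DMSO 1% | Timing: 16 min reaction at room temperature | Detection: Fluorescence, excitation 544 nm and emission 590 nm | Evaluation: Higher resorufin formation from activation or reduction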
KCC2 secondary – KCC2 (human) modulation, secondary assay | AID 1713 | HEK293-KCC2, thallium flux, FluoZin2 fluorescence; stronger effect = higher value | shares compounds with Cl transport mod | actives 15% (n = 3,700) | normalised thallium flux (F/F0 slope) at 10 µM;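 active = thallium flux slope above the same plate's solvent-only control mean plus 3 SD; inconclusive = the two replicate wells disagree; inactive = no significant difference from solvent-only control wells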
KCC2 bumet counter – bumetanide-insensitive thallium flux in KCC2 cells with ouabain, counter-screen; shares compounds with Cl transport mod; HEK293-KCC2 + bumetanide/ouabain, thallium flux FluoZin2; stronger effect = higher value; normalized thallium flux at 10 µM; actives 49% (n = 3,700); AID 1714;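 active = thallium entry rate above the same plate's blocked-transporter control wells by more than 3 SD; inconclusive = the two repeat wells disagree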;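 note: raw slope of fluorescence over initial fluorescence between 10 and 20 s after thallium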
KCC2 sec2 – KCC2 (human) modulation, second secondary assay. shares compounds with Cl transport mod. HEK293-KCC2, thallium flux FluoZin2 fluorescence; actives lie on both sides; F/F0 rise rate, 10–20 s post-thallium. normalized thallium flux at 10 µM. actives 23% (n = 3,700);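 active = thallium flux slope more than 3 SD above or below the plate's solvent-only control mean, mostly below; inconclusive = the two repeat wells disagreed; inactive = no significant shift from solvent-only controls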
HEK293 Tl flux – parental HEK flux effect, counter-screen; thallium flux rate (normalised fluorescence) at 10 µM; AID 1716; HEK293 parental cells, thallium flux FluoZin2, ouabain; baseline-ratio fluorescence slope, 10–20 s after thallium; actives 46% (n = 3,700); shares compounds with Cl transport mod;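 active = thallium flux rate significantly above the same plate's solvent-only control wells, beyond their mean plus 3 SD; inconclusive = the two replicate wells gave conflicting results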
KCC2 ouabain – KCC2 (human) modulation, ouabain retest; shares compounds with Cl transport mod; HEK293-KCC2, thallium flux FluoZin2 fluorescence; bidirectional: low = inhibitor, high = activator; raw Tl+ flux slope (below DMSO = inhibition, above = activation) at 10 µM; actives 48% (n = 3,700);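 active = thallium flux slope beyond 3 SD from same-plate DMSO control mean in most replicates, usually higher, sometimes lower; inconclusive = repeat tests gave conflicting results; inactive = no significant difference from controls in most replicates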;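 note: slope of initial-normalized fluorescence between seconds 10 and 20 after thallium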
HEK293 Tl flux2 – counter-screen for KCC2 modulators: effect in parental HEK293 cells. shares compounds with Cl transport mod. thallium flux FluoZin-2 fluorescence slope. thallium flux slope at 10 µM. actives 33% (n = 3,700). AID 1718;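 active = thallium flux slope above the same plate's solvent-control mean plus 3 SD in both duplicate wells; inconclusive = duplicate wells that disagreed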;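 note: run without ouabain in cells lacking the KCC2 cotransporter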
Large screens that a line does not name were inactive (follow-up assays come after a bar, where shown).

CC(=O)/C=C/c1ccccc1O	none
c1ccc2c(c1)NC1(CCCC1)n1c-2nc2ccccc21	none (no result: ROMK mod, Cl transport mod)
CCCCC(=O)N1C/C=C\C(c2ccc(OC)cc2)N(Cc2ccc(F)cc2)C(=O)C1 (stereo not given)	Cl transport mod -2.77 (no result: ROMK mod, WT yeast gro inh, Lmaj promast, Diaphorase inh, Diaphorase act) | KCC2 secondary inactive | KCC2 bumet counter inactive | KCC2 sec2 inactive | HEK293 Tl flux inactive | KCC2 ouabain inactive | HEK293 Tl flux2 inactive
Brc1ccc(CSc2nnc(-c3ccccn3)n2Cc2ccco2)cc1	none (no result: Cl transport mod) | KCC2 secondary inactive | KCC2 bumet counter inconclusive | KCC2 sec2 inconclusive | HEK293 Tl flux 0.0045 | KCC2 ouabain inconclusive | HEK293 Tl flux2 0.0073
COc1cccc(N/N=C(\C#N)S(=O)(=O)C(C)(C)C)c1	none
CCCCOC(=O)C1=C(C)NC2=C(C(=O)CCC2)C1c1cc(OC)ccc1OC (stereo not given)	Cl transport mod 7.52 (no result: ROMK mod) | KCC2 secondary inactive | KCC2 bumet counter inactive | KCC2 sec2 inactive | HEK293 Tl flux inactive | KCC2 ouabain inactive | HEK293 Tl flux2 inactive
CCOC(=O)/C(C#N)=C1/C=C(C)NC(c2ccccc2O)=N1	Cl transport mod -3.78 | KCC2 secondary inactive | KCC2 bumet counter inactive | KCC2 sec2 0.0222 | HEK293 Tl flux 0.0053 | KCC2 ouabain 0.0134 | HEK293 Tl flux2 inconclusive
COCCN(CCOC)C(=O)c1ccc(SCc2ccc(C)cc2)c([N+](=O)[O-])c1	Cl transport mod -4.4 | KCC2 secondary inactive | KCC2 bumet counter inactive | KCC2 sec2 inactive | HEK293 Tl flux inactive | KCC2 ouabain 0.015 | HEK293 Tl flux2 inactive
COC(=O)C1CCN(S(=O)(=O)c2cn(C)c(=O)n(C)c2=O)CC1	Cl transport mod -3.4 (no result: ROMK mod) | KCC2 secondary inactive | KCC2 bumet counter inconclusive | KCC2 sec2 inactive | HEK293 Tl flux inactive | KCC2 ouabain inactive | HEK293 Tl flux2 inactive
COC(=O)c1cnn(-c2ccccc2)c1/C=N/NC(=S)Nc1ccccc1	Cl transport mod 9.2 (no result: WT yeast gro inh, Lmaj promast, Diaphorase inh, Diaphorase act) | KCC2 secondary inactive | KCC2 bumet counter 0.019 | KCC2 sec2 inactive | HEK293 Tl flux 0.012 | KCC2 ouabain 0.029 | HEK293 Tl flux2 inactive
Cc1nnc2sc(SCc3ccccc3)nn2c1=O	none (no result: ROMK mod)
COc1cccc(OC)c1C(=O)OCC(=O)Nc1ccc(OC(F)(F)F)cc1	none
C[C@H](NC(=O)c1nc[nH]c1C(=O)N1CCc2ccccc2C1)C(=O)OCc1ccccc1	none (no result: ROMK mod, WT yeast gro inh, Lmaj promast, Diaphorase inh, Diaphorase act)
CN(CC(=O)N1CC(=O)N(CCc2ccccc2)C(=O)C1)S(=O)(=O)c1cccc2nsnc12	Cl transport mod -4.02 (no result: ROMK mod) | KCC2 secondary inactive | KCC2 bumet counter 0.00562 | KCC2 sec2 inconclusive | HEK293 Tl flux inactive | KCC2 ouabain inconclusive | HEK293 Tl flux2 inactive
Cc1cccc(-n2c(-c3csc4ccccc34)n[nH]c2=S)c1	WT yeast gro inh 64, Cl transport mod 17 (no result: ROMK mod) | KCC2 secondary 0.013 | KCC2 bumet counter 0.069 | KCC2 sec2 inactive | HEK293 Tl flux 0.026 | KCC2 ouabain 0.055 | HEK293 Tl flux2 inconclusive
Cc1ccc(C(=O)c2cn(-c3ccc(F)c(Cl)c3)nn2)cc1	none (no result: ROMK mod)
CC(=O)Nc1ccc2nc(NC(=O)c3cccs3)sc2c1	Cl transport mod 4.1 (no result: ROMK mod, WT yeast gro inh, Lmaj promast, Diaphorase inh, Diaphorase act) | KCC2 secondary inactive | KCC2 bumet counter inconclusive | KCC2 sec2 inactive | HEK293 Tl flux inactive | KCC2 ouabain inactive | HEK293 Tl flux2 inactive
S=C(Nc1ccccn1)NC1CCCCC1	Cl transport mod 3.5 (no result: WT yeast gro inh, Lmaj promast, Diaphorase inh, Diaphorase act) | KCC2 secondary inactive | KCC2 bumet counter 0.0063 | KCC2 sec2 inactive | HEK293 Tl flux inactive | KCC2 ouabain inactive | HEK293 Tl flux2 inactive
O=C(O)c1cc(NC(=O)c2ccc(Cl)c([N+](=O)[O-])c2)cc(C(=O)O)c1	none
CN(C)S(=O)(=O)c1ccc(NC(=O)C2CCCN(C(=O)c3ccc(Cl)cc3)C2)cc1 (stereo not given)	none
Cc1cc(=S)nc(-c2ccccn2)[nH]1	Cl transport mod 81 (no result: WT yeast gro inh, Lmaj promast, Diaphorase inh, Diaphorase act) | KCC2 secondary 0.037 | KCC2 bumet counter 0.048 | KCC2 sec2 inactive | HEK293 Tl flux 0.041 | KCC2 ouabain 0.043 | HEK293 Tl flux2 0.016
CCc1c(C)sc(NC(=O)c2cc(C3CC3)on2)c1C#N	Cl transport mod 3.7 (no result: ROMK mod) | KCC2 secondary inactive | KCC2 bumet counter 0.012 | KCC2 sec2 inactive | HEK293 Tl flux 0.011 | KCC2 ouabain inactive | HEK293 Tl flux2 0.012
O=C(NN1C(=O)c2cc(Br)ccc2NC1c1cc(Br)cc(Br)c1O)c1ccncc1 (stereo not given)	none
CCN(CC)S(=O)(=O)c1ccc(C(=O)OC2CCCCC2CN(C)C)cc1 (stereo not given)	none (no result: ROMK mod)
Fc1ccc(CN2CCSCC2)cc1Br	none
CCCCOc1cccc(C(=O)NC(=S)Nc2cccc(C(F)(F)F)c2)c1	Cl transport mod 6.5 (no result: ROMK mod) | KCC2 secondary inactive | KCC2 bumet counter 0.016 | KCC2 sec2 inconclusive | HEK293 Tl flux 0.02 | KCC2 ouabain 0.027 | HEK293 Tl flux2 0.016
Cc1ccc(C(=O)Nn2c(O)c(C=C3N=c4ccccc4=N3)sc2=S)cc1	none (no result: ROMK mod, Cl transport mod)
COc1ccc(C(=O)Oc2ccc(=O)n(-c3ccccc3)n2)cc1	none (no result: ROMK mod)
